Experiments:
[1] = Dose required for 50% lowering of plasma TC in standard-diet-fed golden Syrian hamsters 16h postdosing.; type: functional
Procedure, shortened: (§1)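 Golden Syrian hamsters on standard diet were dosed orally once daily for 3 days. Plasma total cholesterol was measured 16 h after dosing. Values are percent TC lowering at a given dose (mg/kg), or ED50, the dose giving 50% plasma TC lowering.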

[2] = target: T1, Microsomal triglyceride transfer protein large subunit (Homo sapiens, UniProt P55157); assay: (§2) In vitro inhibition of human microsomal triglyceride transfer protein in HepG2 cells using apoB secretion assay; type: cell-based
T1 sequence (P55157 whole entry): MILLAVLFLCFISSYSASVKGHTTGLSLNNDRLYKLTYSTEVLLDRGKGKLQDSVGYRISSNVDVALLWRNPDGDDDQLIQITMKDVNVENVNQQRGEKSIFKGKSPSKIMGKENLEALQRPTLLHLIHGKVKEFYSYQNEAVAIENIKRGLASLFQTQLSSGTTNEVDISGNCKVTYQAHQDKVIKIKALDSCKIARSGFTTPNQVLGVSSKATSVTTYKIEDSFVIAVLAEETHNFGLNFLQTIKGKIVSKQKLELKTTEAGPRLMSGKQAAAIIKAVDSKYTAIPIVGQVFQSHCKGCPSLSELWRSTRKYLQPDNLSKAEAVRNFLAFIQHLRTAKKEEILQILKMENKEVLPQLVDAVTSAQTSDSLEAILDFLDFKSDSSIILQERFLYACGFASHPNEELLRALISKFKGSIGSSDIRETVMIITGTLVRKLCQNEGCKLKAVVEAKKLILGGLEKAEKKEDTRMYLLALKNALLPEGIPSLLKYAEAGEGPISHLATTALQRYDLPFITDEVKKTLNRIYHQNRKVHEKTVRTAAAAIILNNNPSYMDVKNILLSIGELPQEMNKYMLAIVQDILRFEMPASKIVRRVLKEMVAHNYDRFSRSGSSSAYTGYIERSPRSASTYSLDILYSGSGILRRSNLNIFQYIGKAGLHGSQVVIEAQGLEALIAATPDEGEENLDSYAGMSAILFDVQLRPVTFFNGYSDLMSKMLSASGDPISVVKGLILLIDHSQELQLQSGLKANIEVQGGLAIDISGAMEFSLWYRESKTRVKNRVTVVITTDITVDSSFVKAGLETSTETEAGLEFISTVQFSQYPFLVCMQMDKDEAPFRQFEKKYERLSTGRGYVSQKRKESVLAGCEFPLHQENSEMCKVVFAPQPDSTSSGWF

[3] = target: T1, Microsomal triglyceride transfer protein large subunit; assay: In vitro inhibition of human Microsomal Triglyceride Transfer Protein, (triglyceride transfer assay)
[4] = PlasmaTC lowering was determined in standard-diet-fed cynomolgus monkeys after 16h of postdosing of at 2.5 mg/kg; type: functional, Cercopithecidae
Procedure, shortened: (§3)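 Cynomolgus monkeys on standard diet received oral dosing once daily for 7 days. Plasma TC was measured 16 h postdosing. Values are percent lowering at a stated dose (mg/kg), or ED50, the dose producing 50% TC lowering.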

[5] = target: T1, Microsomal triglyceride transfer protein large subunit; assay: In vitro inhibition of human Microsomal Triglyceride Transfer Protein (triglyceride transfer assay)
[6] = ED50 represents dose required for 50% lowering of plasma TC in standard-diet-fed golden Syrian hamsters 16h postdosing.; conditions: Mesocricetus auratus
[7] = PlasmaTC lowering was determined in standard-diet-fed cynomolgus monkeys after 16h of postdosing of at 5 mg/kg; type: functional, Cercopithecidae; procedure, shortened: as §3
[8] = system: Mesocricetus auratus; assay: TC lowering at 8 mg/kg was measured as % lowering of plasma TC in standard-diet-fed golden Syrian hamsters 16h postdosing.
[9] = TC lowering at dose was measured as % lowering of plasma TC in standard-diet-fed cynomolgus monkeys 16h postdosing.; type: functional, Cercopithecidae; procedure, shortened: as §3
[10] = Dose required for 50% lowering of plasma TC in standard-diet-fed cynomolgus monkeys; type: functional; conditions: Cercopithecidae; procedure, shortened: as §3
[11] = PlasmaTC lowering was determined in standard-diet-fed cynomolgus monkeys after 16h of postdosing at 5 mg/kg; type: functional, Cercopithecidae; procedure, shortened: as §3
[12] = target: T1, Microsomal triglyceride transfer protein large subunit; assay: In vitro inhibition of human microsomal triglyceride transfer protein using triglyceride transfer assay
[13] = Dose required for 50% lowering of plasma TC in standard-diet-fed golden Syrian hamsters 16h postdosing; type: functional; procedure, shortened: as §1
[14] = PlasmaTC lowering was determined in standard-diet-fed cynomolgus monkeys after 16h of postdosing at 10 mg/kg; type: functional, Cercopithecidae; procedure, shortened: as §3
[15] = target: T1, Microsomal triglyceride transfer protein large subunit; assay: as §2; type: functional, cell-based
[16] = PlasmaTC lowering was determined in standard-diet-fed cynomolgus monkeys after 16h of postdosing at 2.5 mg/kg; type: functional, Cercopithecidae; procedure, shortened: as §3
[17] = PlasmaTC lowering was determined in standard-diet-fed cynomolgus monkeys after 16h of postdosing at 1.25 mg/kg; type: functional, Cercopithecidae; procedure, shortened: as §3
[18] = system: Mesocricetus auratus; assay: PlasmaTC lowering was determined in standard-diet-fed after 16h of postdosing of at 15 mg/kg in golden Syrian hamsters
[19] = PlasmaTC lowering was determined in standard-diet-fed cynomolgus monkeys after 16h of postdosing of at 0.3 mg/kg; type: functional, Cercopithecidae; procedure, shortened: as §3
[20] = Dose required for 50% lowering of plasma TC in standard-diet-fed cynomolgus monkeys 16h postdosing.; type: functional; conditions: Cercopithecidae; procedure, shortened: as §3
[21] = PlasmaTC lowering was determined in standard-diet-fed cynomolgus monkeys after 16h of postdosing of at 1 mg/kg; type: functional, Cercopithecidae; procedure, shortened: as §3
[22] = PlasmaTC lowering was determined in standard-diet-fed cynomolgus monkeys after 16h of postdosing of at 1.25 mg/kg; type: functional, Cercopithecidae; procedure, shortened: as §3
[23] = PlasmaTC lowering was determined in standard-diet-fed cynomolgus monkeys after 16h of postdosing of at 0.1 mg/kg; type: functional, Cercopithecidae; procedure, shortened: as §3
[24] = system: Mesocricetus auratus; assay: 50% lowering of plasma TC in standard-diet-fed golden Syrian hamsters 16h postdosing. 15 mg/kg required for

## Cc1ccc2c(ncn2CCCCC2(C(=O)NCC(F)(F)F)c3ccccc3-c3ccccc32)c1NC(=O)c1ccccc1-c1ccc(C(F)(F)F)cc1
[1]
  ED50: 3.8 mg/kg
[2]
  IC50: 0.02 nM
[3]
  IC50: 1 nM
[4]
  TC lowering: -68%

## O=C(Nc1cccc2c1ncn2CCCCC1(C(=O)NCC(F)(F)F)c2ccccc2-c2ccccc21)c1ccccc1-c1ccc(C(F)(F)F)cc1
[5]
  IC50: 5 nM
[6]
  ED50: 12 mg/kg
[7]
  TC lowering: -52%
[2]
  IC50: 0.24 nM
[4]
  TC lowering: -19%

## CC(C)c1nc2c(NC(=O)c3ccccc3-c3ccc(C(F)(F)F)cc3)cccc2n1CCCCC1(C(=O)NCC(F)(F)F)c2ccccc2-c2ccccc21
[8]
  TC lowering: -60%
[2]
  IC50: 0.06 nM
[3]
  IC50: 4 nM
[9]
  TC lowering: -39%

## O=C(NC1CCN(CCCCC2(C(=O)NCC(F)(F)F)c3ccccc3-c3ccccc32)CC1)c1ccccc1-c1ccc(C(F)(F)F)cc1 [LOMITAPIDE]
[10]
  ED50: 2 mg/kg
[11]
  TC lowering: -74%
[12]
  IC50: 8 nM
[13]
  ED50: 2.3 mg/kg
[14]
  TC lowering: -88%
[15]
  IC50: 0.8 nM
[16]
  TC lowering: -65%
[17]
  TC lowering: -35%

## O=C(Nc1cccc2c1ncn2CCCC1(C(=O)NCC(F)(F)F)c2ccccc2-c2ccccc21)c1ccccc1-c1ccc(C(F)(F)F)cc1
[18]
  TC lowering: -11%
[3]
  IC50: 10 nM

## Cc1ccc2c(nc(C)n2CCCCC2(C(=O)NCC(F)(F)F)c3ccccc3-c3ccccc32)c1NC(=O)c1ccccc1-c1ccc(C(F)(F)F)cc1
[19]
  TC lowering: -43%
[1]
  ED50: 0.28 mg/kg
[20]
  ED50: 0.38 mg/kg
[2]
  IC50: 0.03 nM
[3]
  IC50: 1 nM
[21]
  TC lowering: -76%
[22]
  TC lowering: -83%
[23]
  TC lowering: -28%

## CCCc1nc2c(NC(=O)c3ccccc3-c3ccc(C(F)(F)F)cc3)cccc2n1CCCCC1(C(=O)NCC(F)(F)F)c2ccccc2-c2ccccc21
[24]
  TC lowering: -44%
[3]
  IC50: 2 nM

## Cc1nc2c(NC(=O)c3ccccc3-c3ccc(C(F)(F)F)cc3)cccc2n1CCCCC1(C(=O)NCC(F)(F)F)c2ccccc2-c2ccccc21
[1]
  ED50: 2.5 mg/kg
[7]
  TC lowering: -80%
[2]
  IC50: 0.15 nM
[3]
  IC50: 1 nM
[22]
  TC lowering: -51%

Source: ChEMBL document CHEMBL1134640, “A novel series of highly potent benzimidazole-based microsomal triglyceride transfer protein inhibitors” (J Med Chem, 2001)
